Measurements: ChEMBL document CHEMBL1122670, “Synthesis of previously inaccessible quinazolines and 1,4-benzodiazepines as potential anticonvulsants” (J Med Chem, 1984)
pKi: −log10 of the molar value. Calls of active or inactive are those of the source.

Experiments:
[1] = test system: Mus musculus; assay: Effective dose (ED50) was determined in sc Met (pentylenetetrazole) seizure threshold test; I = Inactive at all doses including 600 mg/kg; format: functional, organism-based; design: dose 600 mg/kg
How it was run: (§1)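 ADD Program screen in mice. Doses of 30, 100, 300 and 600 mg/kg were given, four animals per dose, with tests at 30 min and at 4 h. sc Met endpoint: no threshold seizure (single clonic spasm of 5 s) after an sc convulsant dose 99 of pentylenetetrazol. Rotorod assessed acute neurotoxicity. ED50/TD50 were estimated graphically; Litchfield-Wilcoxon 95% confidence limits were added for selected cases.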

[2] = test system: Mus musculus; assay: Evaluated for seizure threshold test at a dose 30 mg/kg & MMT is the maximal metrazole threshold to tonic flexion; I = Inactive.; format: functional, organism-based; design: dose 30 mg/kg
How it was run: (§2)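 0.5% pentylenetetrazol (with 0.9% NaCl and 0.001% heparin) was infused into a lateral tail vein at 6.31 μL/s. Time to 3 s of persistent clonus (MST) or hindlimb tonic flexion (MMT) was converted to mg/kg infused. Tested at 0.5 h (some at 4 h or 1 h). Results are % change from controls, by Student's t test.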

[3] = test system: Mus musculus; assay: Evaluated for seizure threshold test at a dose 30 mg/kg & MST is the metrazole seizure threshold to persistent clonus; format: functional
How it was run: (§3)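 At 0.5 h (some at 1 or 4 h), 0.5% pentylenetetrazol in 0.9% NaCl with 0.001% heparin was infused into the tail vein at 6.31 μL/s. Time to 3 s persistent clonus (MST) or tonic flexion (MMT) was converted to mg/kg, reported as % change vs controls, Student's t test.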

[4] = Compound was evaluated for median lethal dose; format: ADME, organism-based; settings: mouse, in vivo
[5] = Compound was determined in rotarod test and expressed as TD50; format: ADME, organism-based; settings: mouse, in vivo
How it was run: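 ADD Program screen in mice. Doses of 30, 100, 300 and 600 mg/kg were given, four animals per dose, with tests at 30 min and at 4 h. sc Met endpoint: no threshold seizure (single clonic spasm of 5 s) after an sc convulsant dose 99 of pentylenetetrazol. Rotorod assessed acute neurotoxicity.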

[6] = target: GABA-A receptor; anion channel (Mus musculus) (UniProt Q8BHJ7+P26048+Q8QZW7+P50571+Q9R0Y8+P22723+A2AMW3+P62812+Q9JLF1+P26049+P22933+Q9D6F4+P63080+P27681+P16305); assay: Inhibition of binding to GABA-A central benzodiazepine receptor (inactive); format: protein-complex assay
[7] = test system: Mus musculus; assay: Evaluated for seizure threshold test at a dose 300 mg/kg & MST is the metrazole seizure threshold to persistent clonus; format: functional; how it was run: as §3
[8] = test system: Mus musculus; assay: Effective dose (ED50) was determined in sc Met (pentylenetetrazole) seizure threshold test; format: functional; how it was run: as §1
[9] = test system: Mus musculus; assay: Evaluated for seizure threshold test at a dose 100 mg/kg & MMT is the maximal metrazole threshold to tonic flexion; I = inactive; format: functional, organism-based; design: dose 100 mg/kg; how it was run: as §3
[10] = test system: Mus musculus; assay: Evaluated for seizure threshold test at a dose 300 mg/kg & MMT is the maximal metrazole threshold to tonic flexion; I - inactive; format: functional, organism-based; design: dose 300 mg/kg; how it was run: as §3
[11] = test system: Mus musculus; assay: Evaluated for seizure threshold test at a dose 100 mg/kg & MST is the metrazole seizure threshold to persistent clonus; I = inactive; format: functional, organism-based; design: dose 100 mg/kg; how it was run: as §3
[12] = test system: Mus musculus; assay: Evaluated for seizure threshold test at a dose 300 mg/kg &MMT is the maximal metrazole threshold to tonic flexion.; format: functional; how it was run: as §2
[13] = test system: Mus musculus; assay: Evaluated for seizure threshold test at a dose 300 mg/kg &MST is the metrazole seizure threshold to persistent clonus; NA - Inactive.; format: functional, organism-based; design: dose 300 mg/kg; how it was run: as §2
[14] = test system: Mus musculus; assay: Effective dose (ED50) was determined in sc Met (pentylenetetrazole) seizure threshold test; I = Inactive.; format: functional, organism-based; how it was run: as §1
[15] = test system: Mus musculus; assay: Evaluated for seizure threshold test at a dose 25 mg/kg &MMT is the maximal metrazole threshold to tonic flexion; I = Inactive.; format: functional, organism-based; design: dose 25 mg/kg; how it was run: as §2
[16] = test system: Mus musculus; assay: Evaluated for seizure threshold test at a dose 25 mg/kg &MST is the metrazole seizure threshold to persistent clonus; I = Inactive.; format: functional, organism-based; design: dose 25 mg/kg; how it was run: as §2
[17] = organism: Mus musculus; assay: Compound was determined in rotarod test and expressed as TD50; I = Inactive.; format: ADME, organism-based; settings: in vivo; how it was run: as §1
[18] = test system: Mus musculus; assay: Evaluated for seizure threshold test at a dose 300 mg/kg &MST is the metrazole seizure threshold to persistent clonus; format: functional; how it was run: as §3
[19] = test system: GABA-A receptor; anion channel; assay: Inhibition of binding to GABA-A central benzodiazepine receptor (Inactive at 80 uM); format: protein-complex assay, Mus musculus
[20] = test system: Mus musculus; assay: Evaluated for seizure threshold test at a dose 300 mg/kg & MST is the metrazole seizure threshold to persistent clonus; I = Inactive.; format: functional, organism-based; design: dose 300 mg/kg; how it was run: as §2
[21] = test system: Mus musculus; assay: Evaluated for seizure threshold test at a dose 300 mg/kg & MMT is the maximal metrazole threshold to tonic flexion; I = Inactive.; format: functional, organism-based; design: dose 300 mg/kg; how it was run: as §2
[22] = test system: GABA-A receptor; anion channel; assay: Inhibition of binding to GABA-A central benzodiazepine receptor (Inactive); format: protein-complex assay, Mus musculus
[23] = test system: Mus musculus; assay: Evaluated for seizure threshold test at a dose 30 mg/kg &MMT is the maximal metrazole threshold to tonic flexion.; format: functional; how it was run: as §3
[24] = test system: Mus musculus; assay: Evaluated for seizure threshold test at a dose 30 mg/kg &MST is the metrazole seizure threshold to persistent clonus; I = Inactive; format: functional, organism-based; design: dose 30 mg/kg; how it was run: as §2
[25] = test system: Mus musculus; assay: Evaluated for seizure threshold test at a dose 50 mg/kg &MMT is the maximal metrazole threshold to tonic flexion.; format: functional; how it was run: as §3
[26] = test system: Mus musculus; assay: Evaluated for seizure threshold test at a dose 50 mg/kg &MST is the metrazole seizure threshold to persistent clonus; format: functional; how it was run: as §3
[27] = test system: Mus musculus; assay: Evaluated for seizure threshold test at a dose 30 mg/kg &MST is the metrazole seizure threshold to persistent clonus; format: functional; how it was run: as §3
[28] = test system: Mus musculus; assay: Evaluated for seizure threshold test at a dose 600 mg/kg &MST is the metrazole seizure threshold to persistent clonus; format: functional; how it was run: as §3
[29] = test system: Mus musculus; assay: Evaluated for seizure threshold test at a dose 600 mg/kg &MMT is the maximal metrazole threshold to tonic flexion.; format: functional; how it was run: as §2
[30] = target: GABA-A receptor; anion channel; assay: Binding affinity for umolar GABA-A central benzodiazepine receptor; format: protein-complex assay, Mus musculus
[31] = test system: Mus musculus; assay: Evaluated for seizure threshold test at a dose 100 mg/kg & MMT is the maximal metrazole threshold to tonic flexion; I - Inactive.; format: functional, organism-based; design: dose 100 mg/kg; how it was run: as §2
[32] = test system: Mus musculus; assay: Evaluated for seizure threshold test at a dose 100 mg/kg & MST is the metrazole seizure threshold to persistent clonus; format: functional; how it was run: as §3
[33] = test system: Mus musculus; assay: Evaluated for seizure threshold test at a dose 300 mg/kg & MMT is the maximal metrazole threshold to tonic flexion; I - Inactive.; format: functional; how it was run: as §2

Q: With CC1=NCC(=O)Nc2c1cc(C)c(C)c2C#N as the molecule, how does the ED50 [1] read?
A: The ED50 was “inactive”.

Q: What about the Change [2] of the same molecule?
A: Its Change is “Not significant”.

Q: And the Change [3]?
A: The Change was 30%.

Q: And the LD50 [4]?
A: Its LD50 is 150 mg/kg.

Q: What about the TD50 [5] of the same molecule?
A: Its TD50 is 70 mg/kg.

Q: Which results are given for Cc1cc2c(c(C#N)c1C)NC(=O)CN=C2c1ccccc1?
A: Change [6]: inactive; Change [7]: 44%; ED50 [8]: 370 mg/kg; Change [9]: inactive; LD50 ([4]; read-out: LD): > 2 mg/kg; Change [10]: inactive; TD50 [5]: > 1000 mg/kg; Change [11]: inactive

Q: Which results are given for CC(=O)c1cc(-c2ccccc2)c(-c2ccccc2)c(C#N)c1N?
A: Change [12]: 20%; Change [13]: inactive; ED50 [8]: 260 mg/kg; TD50 [5]: > 600 mg/kg

Q: For Cc1cc2c(-c3ccccc3)ncnc2c(C#N)c1C, which ED50 [14] is on record?
A: The ED50 was “inactive”.

Q: What about the Change [15] of the same molecule?
A: The Change was “Not significant”.

Q: What about the Change [16] of the same molecule?
A: Its Change is “Not significant”.

Q: What about the TD50 [17] of the same molecule?
A: Its TD50 is “Not Active”.

Q: For CC(=O)c1cc(C)c(C)c(C#N)c1N, which Change [12] is on record?
A: Its Change is 13%.

Q: What about the Change [18] of the same molecule?
A: Its Change is 15%.

Q: What about the ED50 [8] of the same molecule?
A: Its ED50 is 300 mg/kg.

Q: And the TD50 [5]?
A: The TD50 was greater than 600 mg/kg.

Q: With Cc1cc2c(c(C#N)c1C)NC=NC2C1CCCCC1 (stereo not drawn) as the molecule, how does the IC50 [19] read?
A: Its IC50 is “Not Active”.

Q: And the Change [20]?
A: Its Change is “inactive”.

Q: What about the Change [21] of the same molecule?
A: Its Change is “inactive”.

Q: What about the ED50 [1] of the same molecule?
A: Its ED50 is “inactive”.

Q: What about the TD50 [5] of the same molecule?
A: Its TD50 is greater than 600 mg/kg.

Q: With Cc1cc2c(-c3ccccc3)nc(O)nc2c(C#N)c1C as the molecule, how does the ED50 [14] read?
A: Its ED50 is “inactive”.

Q: What about the Change [15] of the same molecule?
A: Its Change is “Not significant”.

Q: What about the Change [16] of the same molecule?
A: The Change was “Not significant”.

Q: And the TD50 [17]?
A: Its TD50 is “Not Active”.

Q: Which IC50 [22] does the source give for Cc1cc2c(C)ncnc2c(C#N)c1C here?
A: The IC50 was “Not Active”.

Q: And the ED50 [1]?
A: The ED50 was “inactive”.

Q: And the Change [23]?
A: Its Change is -24%.

Q: And the Change [24]?
A: The Change was “inactive”.

Q: What about the LD50 [4] of the same molecule?
A: Its LD50 is 150 mg/kg.

Q: What about the TD50 [5] of the same molecule?
A: Its TD50 is 45 mg/kg.

Q: Which results are given for Cc1ccccc1-n1c(C)nc2ccccc2c1=O [METHAQUALONE]?
A: Change [25]: 40%; Change [26]: 42%; Change [23]: 17%; Change [27]: 18%

Q: Which Change [28] does the source give for Cc1cc(C(=O)C2CC2)c(N)c(C#N)c1C here?
A: The Change was 23%.

Q: And the Change [29]?
A: Its Change is 37%.

Q: What about the ED50 [8] of the same molecule?
A: The ED50 was 600 mg/kg.

Q: And the TD50 [5]?
A: The TD50 was greater than 600 mg/kg.

Q: With O=C1NC(=O)C(c2ccccc2)(c2ccccc2)N1 [PHENYTOIN] as the molecule, how does the pKi [30] read?
A: The pKi was 3.81.

Q: Which ED50 [14] does the source give for Cc1cc2c(-c3ccccc3F)ncnc2c(C#N)c1C here?
A: Its ED50 is “inactive”.

Q: And the Change [15]?
A: The Change was “Not significant”.

Q: And the Change [16]?
A: Its Change is “Not significant”.

Q: What about the TD50 [17] of the same molecule?
A: Its TD50 is “Not Active”.

Q: What does the source list for CC(=O)c1cc(C)c(C)c(C#N)c1NC(=O)CBr?
A: Change [7]: -22%; ED50 [8]: 500 mg/kg; Change [31]: Not significant; Change [32]: -14%; Change [33]: -17%; TD50 [5]: 600 mg/kg

Q: For Cc1cc(C(=O)c2ccccc2)c(O)c(C#N)c1C, which ED50 [14] is on record?
A: The ED50 was “inactive”.

Q: And the Change [15]?
A: The Change was “Not significant”.

Q: What about the Change [16] of the same molecule?
A: Its Change is “Not significant”.

Q: And the TD50 [17]?
A: The TD50 was “Not Active”.
